Structures are written as SMILES. Active and inactive are the calls of the source. No cut-off for these calls is given here.

One assay addresses Histone deacetylase 1 (Homo sapiens, UniProt Q13547). As to the kind of experiment: Inhibition of HDAC1 (unknown origin) assessed as inhibition of fluorogenic peptide deacetylation.
The target of another assay is T1, Androgen receptor (Homo sapiens, UniProt P10275).
T1 sequence (P10275 whole entry): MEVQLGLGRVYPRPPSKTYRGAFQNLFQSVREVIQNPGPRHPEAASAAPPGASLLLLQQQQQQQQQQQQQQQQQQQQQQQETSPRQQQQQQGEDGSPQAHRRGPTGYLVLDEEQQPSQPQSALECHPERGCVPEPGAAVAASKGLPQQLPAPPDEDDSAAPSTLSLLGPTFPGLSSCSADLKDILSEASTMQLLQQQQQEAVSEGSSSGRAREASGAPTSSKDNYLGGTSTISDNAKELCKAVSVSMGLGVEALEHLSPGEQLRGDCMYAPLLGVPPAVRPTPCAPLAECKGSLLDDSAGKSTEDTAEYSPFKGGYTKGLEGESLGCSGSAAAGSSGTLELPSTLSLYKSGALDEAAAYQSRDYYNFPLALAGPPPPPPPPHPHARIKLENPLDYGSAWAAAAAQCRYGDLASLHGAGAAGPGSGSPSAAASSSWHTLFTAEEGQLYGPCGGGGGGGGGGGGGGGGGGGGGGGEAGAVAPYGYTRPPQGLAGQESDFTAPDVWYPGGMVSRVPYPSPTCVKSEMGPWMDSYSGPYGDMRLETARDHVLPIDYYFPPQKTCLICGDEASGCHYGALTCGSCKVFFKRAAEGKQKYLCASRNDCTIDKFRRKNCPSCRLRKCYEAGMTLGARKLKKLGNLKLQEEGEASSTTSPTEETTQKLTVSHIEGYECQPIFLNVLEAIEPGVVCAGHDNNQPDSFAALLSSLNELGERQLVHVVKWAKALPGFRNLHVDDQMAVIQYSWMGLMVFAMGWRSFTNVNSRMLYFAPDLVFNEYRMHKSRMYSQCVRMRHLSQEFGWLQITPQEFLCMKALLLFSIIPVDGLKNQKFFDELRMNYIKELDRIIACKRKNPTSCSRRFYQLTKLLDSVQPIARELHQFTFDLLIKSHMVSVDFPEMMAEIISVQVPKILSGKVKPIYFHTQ
As to the kind of experiment: Displacement of [3H]mibolerone from androgen receptor (unknown origin) in membranes after 24 hrs by HAP adsorption assay.

For assay [1], the target named is T2, Protein deacetylase HDAC6 (Homo sapiens, UniProt Q9UBN7).
T2 sequence (Q9UBN7 whole entry): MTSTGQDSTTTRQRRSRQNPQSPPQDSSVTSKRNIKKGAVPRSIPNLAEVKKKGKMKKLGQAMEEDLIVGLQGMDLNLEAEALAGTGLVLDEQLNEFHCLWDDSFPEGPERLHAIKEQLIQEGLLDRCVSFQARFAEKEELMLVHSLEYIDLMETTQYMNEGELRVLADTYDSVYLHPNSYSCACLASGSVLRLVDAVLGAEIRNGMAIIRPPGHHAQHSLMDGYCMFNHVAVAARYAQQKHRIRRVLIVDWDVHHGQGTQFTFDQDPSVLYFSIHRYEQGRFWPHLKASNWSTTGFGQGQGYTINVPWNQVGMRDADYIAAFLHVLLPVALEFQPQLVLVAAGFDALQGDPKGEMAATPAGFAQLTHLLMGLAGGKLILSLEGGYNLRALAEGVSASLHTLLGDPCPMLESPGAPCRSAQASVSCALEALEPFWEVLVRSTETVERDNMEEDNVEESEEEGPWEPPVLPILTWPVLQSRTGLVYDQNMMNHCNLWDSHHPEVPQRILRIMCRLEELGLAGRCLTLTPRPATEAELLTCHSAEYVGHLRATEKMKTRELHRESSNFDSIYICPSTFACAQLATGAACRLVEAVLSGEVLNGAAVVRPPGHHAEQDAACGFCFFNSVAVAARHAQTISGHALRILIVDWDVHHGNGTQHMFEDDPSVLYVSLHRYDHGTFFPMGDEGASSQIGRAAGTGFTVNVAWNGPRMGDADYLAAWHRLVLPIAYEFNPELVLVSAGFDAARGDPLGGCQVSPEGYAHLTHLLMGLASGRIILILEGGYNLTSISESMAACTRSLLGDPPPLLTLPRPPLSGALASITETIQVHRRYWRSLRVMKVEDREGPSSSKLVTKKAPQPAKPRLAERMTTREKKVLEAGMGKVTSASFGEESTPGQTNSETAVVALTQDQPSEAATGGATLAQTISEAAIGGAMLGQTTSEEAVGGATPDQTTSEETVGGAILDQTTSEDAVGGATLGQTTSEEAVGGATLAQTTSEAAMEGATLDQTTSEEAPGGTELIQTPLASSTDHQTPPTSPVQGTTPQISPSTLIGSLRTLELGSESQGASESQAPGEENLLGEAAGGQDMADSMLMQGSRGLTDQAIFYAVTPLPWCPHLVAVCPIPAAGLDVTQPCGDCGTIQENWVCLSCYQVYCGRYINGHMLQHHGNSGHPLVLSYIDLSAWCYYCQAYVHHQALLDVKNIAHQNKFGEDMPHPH
As to the kind of experiment: Inhibition of HDAC6 (unknown origin) assessed as inhibition of fluorogenic peptide deacetylation.

The target in another assay is Histone deacetylase 2 (Homo sapiens, UniProt Q92769). As to the kind of experiment: Inhibition of HDAC2 (unknown origin) assessed as inhibition of fluorogenic peptide deacetylation.
Another assay has as its target Histone deacetylase 3 (Homo sapiens, UniProt O15379). Put plainly: Inhibition of HDAC3 (unknown origin) assessed as inhibition of fluorogenic peptide deacetylation.
In assay [2] the target is T3, Androgen receptor (Homo sapiens) (UniProt P10275).
T3 sequence (whole entry): T1 sequence (P10275 whole entry)
Put plainly: Antagonist activity at AR in human LNCAP cells assessed as suppression of DHT-induced AR protein level measured after 24 hrs relative to control. The assay is classed as cell-based. In outline: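 LNCaP cells were stimulated with 10 nM DHT and co-treated with test agent for 24 h. Whole-cell extracts were resolved on an acrylamide gel and immunoblotted for AR and acetylated tubulin, with actin as the loading control. AR protein level was normalized to actin and compared with vehicle-treated cells.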

Histone deacetylase 2, sequence (Q92769 whole entry): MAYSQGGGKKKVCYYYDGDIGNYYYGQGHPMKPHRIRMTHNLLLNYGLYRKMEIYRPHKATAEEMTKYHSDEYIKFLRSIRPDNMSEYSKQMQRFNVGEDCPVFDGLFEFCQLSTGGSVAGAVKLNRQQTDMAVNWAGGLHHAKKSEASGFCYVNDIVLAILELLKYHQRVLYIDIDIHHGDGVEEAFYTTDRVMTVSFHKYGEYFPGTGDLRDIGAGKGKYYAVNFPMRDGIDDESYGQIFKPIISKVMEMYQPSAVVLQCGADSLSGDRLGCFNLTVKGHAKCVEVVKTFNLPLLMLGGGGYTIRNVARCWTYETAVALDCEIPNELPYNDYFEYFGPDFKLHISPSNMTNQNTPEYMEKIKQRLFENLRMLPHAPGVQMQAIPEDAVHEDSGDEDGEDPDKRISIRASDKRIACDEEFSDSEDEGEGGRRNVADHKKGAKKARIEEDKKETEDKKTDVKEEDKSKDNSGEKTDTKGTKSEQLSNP
Histone deacetylase 3, sequence (O15379 whole entry): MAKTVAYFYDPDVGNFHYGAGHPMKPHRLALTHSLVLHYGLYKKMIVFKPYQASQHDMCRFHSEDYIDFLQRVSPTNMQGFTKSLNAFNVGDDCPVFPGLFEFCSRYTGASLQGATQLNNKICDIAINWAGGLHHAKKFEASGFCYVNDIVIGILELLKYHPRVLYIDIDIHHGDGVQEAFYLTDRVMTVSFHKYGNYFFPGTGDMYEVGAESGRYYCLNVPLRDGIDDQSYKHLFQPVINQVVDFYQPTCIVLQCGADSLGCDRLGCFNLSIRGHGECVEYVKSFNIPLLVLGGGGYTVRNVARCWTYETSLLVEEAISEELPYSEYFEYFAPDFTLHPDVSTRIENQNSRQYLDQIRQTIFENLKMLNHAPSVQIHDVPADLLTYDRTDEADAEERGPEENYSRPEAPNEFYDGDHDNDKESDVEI
Histone deacetylase 1, sequence (Q13547 whole entry): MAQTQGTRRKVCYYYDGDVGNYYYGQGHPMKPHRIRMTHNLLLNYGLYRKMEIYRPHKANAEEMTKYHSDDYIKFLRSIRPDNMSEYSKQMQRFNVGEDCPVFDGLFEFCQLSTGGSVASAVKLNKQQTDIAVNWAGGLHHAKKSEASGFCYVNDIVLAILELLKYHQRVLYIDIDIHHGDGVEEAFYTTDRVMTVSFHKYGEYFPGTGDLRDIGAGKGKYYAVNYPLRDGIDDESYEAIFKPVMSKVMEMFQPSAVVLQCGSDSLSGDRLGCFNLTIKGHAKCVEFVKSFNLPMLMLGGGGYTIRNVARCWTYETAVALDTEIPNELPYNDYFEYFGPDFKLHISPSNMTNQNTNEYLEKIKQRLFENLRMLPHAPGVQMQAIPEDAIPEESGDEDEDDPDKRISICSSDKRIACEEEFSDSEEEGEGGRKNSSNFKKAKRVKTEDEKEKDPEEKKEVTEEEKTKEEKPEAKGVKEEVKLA

For `CC1(C)C(=O)N(c2ccc(C#N)c(C(F)(F)F)c2)C(=S)N1c1ccc(C(=O)NCCOCCC(=O)NO)c(F)c1`, the IC50 on Histone deacetylase 1 worked out at 58.1 µM; on Androgen receptor, 0.078 µM; in assay [1], 0.495 µM; at Histone deacetylase 2, 86.5 µM; at Histone deacetylase 3 it was 49.2 µM.
For the compound `CC1(C)C(=O)N(c2ccc(C#N)c(C(F)(F)F)c2)C(=S)N1c1ccc(C(=O)NCCCCCCn2cccc(O)c2=O)c(F)c1`, the 50% inhibitory concentration (IC50) is > 100 µM on Histone deacetylase 1; 0.25 µM on Androgen receptor; > 100 µM in assay [1]; > 100 µM at Histone deacetylase 2; > 100 µM on Histone deacetylase 3.
Take `CN1CCc2c(c3ccccc3n2Cc2ccc(C(=O)NO)cc2)C1`: in assay [2], the inhibition entry is “Active”.
For the compound `CC1(C)C(=O)N(c2ccc(C#N)c(C(F)(F)F)c2)C(=S)N1c1ccc(/C=C/C(=O)Nc2ccccc2N)c(F)c1`, the half-inhibitory concentration (IC50) is > 100 µM at Histone deacetylase 1; 0.23 µM at Androgen receptor; 60 µM in assay [1]; > 100 µM on Histone deacetylase 2; 20.2 µM on Histone deacetylase 3.
With `CC1(C)C(=O)N(c2ccc(C#N)c(C(F)(F)F)c2)C(=S)N1c1ccc(C(=O)Nc2ccccc2N)c(F)c1`, the IC50 came to 6.19 µM on Histone deacetylase 1; 0.33 µM on Androgen receptor; 47.3 µM in assay [1]; 14.1 µM on Histone deacetylase 2; 5.4 µM on Histone deacetylase 3.
For the compound `CC1(C)C(=O)N(c2ccc(C#N)c(C(F)(F)F)c2)C(=S)N1c1ccc(C(=O)NCCCCCCC(=O)Nc2ccccc2N)c(F)c1`, the IC50 on Histone deacetylase 1 was > 10 µM; at Androgen receptor, < 0.03 µM; in assay [1], > 10 µM; at Histone deacetylase 2, 3.37 µM; at Histone deacetylase 3 it was 0.28 µM.
Take `CC1(C)C(=O)N(c2ccc(C#N)c(C(F)(F)F)c2)C(=S)N1c1ccc(C(=O)NCCCn2cccc(O)c2=O)c(F)c1`: the half-inhibitory concentration (IC50) at Histone deacetylase 1 is > 100 µM; at Androgen receptor it was 0.56 µM; in assay [1], 14 µM; on Histone deacetylase 2, > 100 µM; on Histone deacetylase 3, > 100 µM.
`CC1(C)C(=O)N(c2ccc(C#N)c(C(F)(F)F)c2)C(=S)N1c1ccc(C(=O)OCCCCCC(=O)NO)c(F)c1`: the half-maximal inhibitory concentration (IC50) on Histone deacetylase 1 stood at 3.15 µM; at Androgen receptor it was 0.043 µM; in assay [1] it was 0.002 µM; on Histone deacetylase 2, 1.1 µM; at Histone deacetylase 3, 2 µM.
For the compound `CC1(C)C(=O)N(c2ccc(C#N)c(C(F)(F)F)c2)C(=S)N1c1ccc(C(=O)NCCCNS(N)(=O)=O)c(F)c1`, the half-maximal inhibitory concentration (IC50) at Histone deacetylase 1 is > 100 µM; at Androgen receptor, 0.35 µM; in assay [1], > 100 µM; on Histone deacetylase 2, > 100 µM; at Histone deacetylase 3 it was > 100 µM.
For the compound `CC1(C)C(=O)N(c2ccc(C#N)c(C(F)(F)F)c2)C(=S)N1c1ccc(C(=O)NCCCCCCNS(N)(=O)=O)c(F)c1`, the 50% inhibitory concentration (IC50) at Histone deacetylase 1 was > 100 µM; on Androgen receptor, 0.11 µM; in assay [1], 1.12 µM; on Histone deacetylase 2, > 100 µM; on Histone deacetylase 3, > 100 µM.
Turning to `CC1(C)C(=O)N(c2ccc(C#N)c(C(F)(F)F)c2)C(=S)N1c1ccc(Cn2ccc3cc(/C=C/C(=O)NO)ccc32)c(F)c1`, the concentration for half-maximal inhibition (IC50) was > 100 µM at Histone deacetylase 1; < 0.03 µM at Androgen receptor; 2.03 µM in assay [1]; > 100 µM on Histone deacetylase 2; > 100 µM on Histone deacetylase 3.
`CC1(C)C(=O)N(c2ccc(C#N)c(C(F)(F)F)c2)C(=S)N1c1ccc(C(=O)NCCCCCCc2ccc(C(=O)C(F)(F)F)s2)c(F)c1`: the concentration for half-maximal inhibition (IC50) at Histone deacetylase 1 was > 10 µM; at Androgen receptor, 0.068 µM; in assay [1], > 10 µM; on Histone deacetylase 2, > 10 µM; at Histone deacetylase 3, > 10 µM.
`CC1(C)C(=O)N(c2ccc(C#N)c(C(F)(F)F)c2)C(=S)N1c1ccc(C(=O)NCCCCCCn2cccc(O)c2=S)c(F)c1`: the half-maximal inhibitory concentration (IC50) on Histone deacetylase 1 is > 10 µM; at Androgen receptor, < 0.03 µM; in assay [1], > 10 µM; on Histone deacetylase 2, 3.33 µM; on Histone deacetylase 3, > 10 µM.

Values taken from ChEMBL document CHEMBL3862016 (Bioorg Med Chem Lett, 2016).
